A selection: hits, their analogues and other compounds. The true share with any hit is near 1.7%.
Cneo AK release: Cryptococcus neoformans cell lysis inducers, primary screen, AK release luminescence, single concentration | C. neoformans lysis, adenylate kinase release luminescence, 4 h; normalised: neutral wells 0, clomiphene wells 100 | lysis activity, % at 15 µM | actives 0.2% (n = 360,000);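 active = mean lysis activity across replicates of at least 80%, whatever share of replicates individually reach that level; inactive = mean lysis activity below 80%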
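Assay system: Cryptococcus neoformans yeast cells / Dosing: single-point compound dose / Timing: 4 h at 37 °C static, read 1 h later / Measured by: luminescence of released adenylate kinase using an AK detection reagent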
CaV13 FRET inh: Disruptors of the CACNA1D IQ motif to Ca2+-dependent inactivation inhibitor domain association, primary screening, Förster resonance energy transfer in intact living … | AID 743397 | HEK cells, CFP/YFP FRET ICDI-IQ, plate reader, 10 min; percent FRET-ratio fall versus neutral wells | actives 0.098% (n = 340,000) | inhibition, % at 12.3 µM;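 active = mean replicate inhibition of at least 30% and at least 1% of replicates passing that level; inconclusive = only one of the two criteria is met; inactive = neither criterion is met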
F508del corr: F508del CFTR correction, initial screen, CFBE line, single point; activity (quench increase), % at 7.58 µM; actives 0.36% (n = 350,000); AID 720511, 2013; CFBE cells, YFP halide quenching; stimulated with forskolin plus potentiator P3; % fluorescence drop versus neutral controls;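 active = mean added fluorescence quench of at least 8% versus neutral control, with both replicates also reaching 8%; inconclusive = only one of the mean or replicate conditions met; inactive = mean below 8% and not both replicates reaching 8%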;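 note: cells transiently co-express mutant CFTR-F508del with the halide-sensitive YFP; corrector assay measuring rescue of mutant channel to the surface after 24 h compound exposure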
rRNA inh HTS: reduced GFP signal of wild-type E. coli, primary screen, bacterial rRNA inhibitor project, GFP/RFP fluorescence, OD600, single point; actives 1.6% (n = 350,000); GFP signal change (wild-type ribosome), % (no concentration beside the values); E. coli WT GFP vs humanized-ribosome RFP mutants, 24 h; stronger effect = lower value; DMSO median 0, no signal -100; AID 720706, 2013;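 active = significant combined selectivity score with lowered wild-type GFP, culture density cut under 30%, mutant RFP and density less affected; inactive = any of these conditions unmet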
AID977621: growth inhibition of wild-type GFP E. coli, dose response, H69 mutant RFP, cherry-pick. shares compounds with rRNA inh HTS. E. coli wild-type GFP strain growth, fluorescence, 24 h. activity change, negative = inhibition at 50 µM. 1,900 tested, under 10 active;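 active = Wild-type ribosome reporter drop at least double the humanized mutant ribosome reporter drop, growth loss under a set limit; inconclusive = no clear call, values can overlap the other calls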;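 note: wild-type GFP and H69 mutant RFP strains grown together 50/50 in each well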
AID977628: E. coli growth inhibition, wild-type GFP versus h24 humanized RFP strain, dose response, h24 mutant RFP vs wild-type GFP, cherry-pick; shares compounds with rRNA inh HTS; E. coli WT GFP strain growth, fluorescence, 24 h; activity change, negative = inhibition at 50 µM; 1,900 tested, under 10 active; AID 977628, 2014;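 active = compound lowering the normal-ribosome reporter at least twice as much as the humanized-ribosome reporter, growth loss under a set limit; inconclusive = no clear call, values can overlap the other calls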;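 note: wild-type GFP and h24 humanized RFP strains co-cultured 1 to 1 per well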
Of the large screens only hits and unclear results are named; the others gave an inactive call (follow-up assays come after a bar, where shown); ! = not active in a repeat.

CNC[C@H]1Oc2ncc(C#CC3CCCCC3)cc2C(=O)N([C@@H](C)CO)C[C@H]1C	none (no result: CaV13 FRET inh)
O=C(C[C@@H]1C[C@@H]2c3cc(NC(=O)Nc4ccc(C(F)(F)F)cc4)ccc3O[C@@H]2[C@H](CO)O1)NCc1cccnc1	none (no result: CaV13 FRET inh)
C[C@@H]1CN([C@@H](C)CO)C(=O)c2cccc(NS(C)(=O)=O)c2O[C@H]1CN(C)S(=O)(=O)c1ccc(F)cc1	none (no result: Cneo AK release, CaV13 FRET inh)
N#C[C@@H]1[C@H](c2ccccc2C2=CCCC2)[C@@H](CO)N1C(=O)c1ccccn1	none (no result: Cneo AK release, CaV13 FRET inh, F508del corr)
COc1ccc(S(=O)(=O)N(C)C[C@@H]2Oc3c(NC(=O)C4CCCCC4)cccc3C(=O)N([C@H](C)CO)C[C@@H]2C)cc1	none (no result: CaV13 FRET inh)
O=C(CSc1ncc(-c2ccccc2)[nH]1)Nc1cccc(O)c1	none
CCN(CC)CC(=O)Nc1ccc(-c2ccc(NC(=O)CN(CC)CC)c(OC)c2)cc1OC	rRNA inh HTS -23.0 (no result: Cneo AK release) | AID977621 inactive
CCCCOC(=O)C[N+](C)(C)CCOC1CC2CCC1(C)C2(C)C (stereo not drawn)	none
Cn1cc(CN(CCO)Cc2cccs2)c(-c2cccc(Cl)c2)n1	rRNA inh HTS -31 | AID977621 inactive | AID977628 inactive
COc1ccc(C2CC(=O)Oc3cc(C)cc(C)c32)cc1 (stereo not drawn)	rRNA inh HTS -23.9 | AID977621 inactive | AID977628 inactive
O=C(Nc1ccc(F)cc1)N1CC(=O)N2[C@H](C1)[C@@H](c1ccc(-c3ccc(F)cc3)cc1)[C@@H]2CO	none (no result: Cneo AK release, CaV13 FRET inh)
COc1ccc(C#Cc2ccc3c(c2)[C@@H]2[C@@H](CCN2Cc2nccs2)[C@@H](CO)N3)cc1	rRNA inh HTS -21.9 (no result: CaV13 FRET inh) | AID977628 inconclusive
COc1ccc(OCC(O)CNS(=O)(=O)c2cccc(Cl)c2)cc1 (stereo not drawn)	rRNA inh HTS -21 | AID977621 inactive | AID977628 inactive
COC(=O)c1ccc(CCc2cc(O)c(Br)cc2O)cc1	rRNA inh HTS -18.6 (no result: Cneo AK release) | AID977621 inactive | AID977628 inactive
COc1cccc(NC(=O)N(C)C[C@H]2Oc3ncc(C#Cc4cccnc4)cc3C(=O)N([C@H](C)CO)C[C@H]2C)c1	rRNA inh HTS -39 (no result: CaV13 FRET inh) | AID977621 inactive | AID977628 inactive
COc1ccccc1C(=O)COC(=O)c1cccs1	rRNA inh HTS -24 | AID977621 inactive | AID977628 inactive
O=S(=O)(c1ccc(Cl)c(NC(=S)Nc2ccccc2N2CCOCC2)c1)N1CCOCC1	none (no result: Cneo AK release)
CCC(=O)Nc1nc2c(OC)ccc(OC)c2s1	rRNA inh HTS -21 | AID977621 inactive
CC1Cc2ccccc2N1C(=O)COc1ccc2c(c1)OCO2 (stereo not drawn)	rRNA inh HTS -22.4 | AID977628 inactive
O=C1c2ccccc2C(c2nnnn2Cc2ccccc2)N1Cc1cccc(F)c1 (stereo not drawn)	rRNA inh HTS -23! (no result: Cneo AK release) | AID977621 inactive | AID977628 inactive
CN1[C@@H]2Cn3c(ccc(-c4ccc(F)cc4)c3=O)[C@H]1[C@@H](C(=O)Nc1nccs1)[C@@H]2CO	none (no result: CaV13 FRET inh)
COc1cccc(CNC(=O)CCSCc2ccccc2F)c1	rRNA inh HTS -29 (no result: Cneo AK release) | AID977621 inactive
CO[C@@H]1CN(C)C(=O)c2ccc(NC(=O)c3nc4ccccc4s3)cc2OC[C@@H](C)N(Cc2ccncc2)C[C@@H]1C	rRNA inh HTS -25.1 (no result: CaV13 FRET inh) | AID977628 inconclusive
COc1cccc(C(=O)NC(C)c2ccc(Br)cc2)c1 (stereo not drawn)	rRNA inh HTS -27 (no result: Cneo AK release, F508del corr) | AID977621 inactive | AID977628 inactive
CC(C)(C)c1ccc2c(c1)C(c1ccc3c(c1)OCO3)CC(=O)O2 (stereo not drawn)	rRNA inh HTS -24.9 | AID977621 inactive
Cc1noc(C)c1S(=O)(=O)N(Cc1ccccc1)C(C)C	rRNA inh HTS -18.9 | AID977621 inactive | AID977628 inactive
O=C(O)c1cccc(N2C(=O)c3ccc4c5c(ccc(c35)C2=O)C(=O)N(c2cccc(C(=O)O)c2)C4=O)c1	none
CNC(=O)c1ccsc1NC(=O)c1ccc2c(c1)CCCC2	rRNA inh HTS -26 | AID977621 inconclusive
Nc1cc([N+](=O)[O-])ccc1Nc1ccc(O)cc1	rRNA inh HTS -24 | AID977628 inconclusive
Cc1nc2ccccn2c1C(=O)Nc1ccc(Cl)cc1	rRNA inh HTS -18.0 (no result: Cneo AK release) | AID977621 inactive | AID977628 inactive
COc1ccccc1-c1nn(-c2ccccc2)cc1C(=O)N1CCc2ccccc2C1	none
Cc1ccsc1C(=O)OCC(=O)N1CCc2ccccc2C1	rRNA inh HTS -22 | AID977621 inactive
C/C=C/c1ccc2c(c1)O[C@H](CN(C)C(=O)CN(C)C)[C@@H](C)CN([C@@H](C)CO)S2(=O)=O	none (no result: CaV13 FRET inh)
COc1ccccc1S(=O)(=O)N(C)C[C@H]1Oc2cc(Br)ccc2S(=O)(=O)N([C@@H](C)CO)C[C@H]1C	none
CC(=O)NCCOc1nc(N2CCCCC2)nc(N2CCCCC2)n1	rRNA inh HTS -25.2 | AID977621 inactive | AID977628 inactive
COc1ccc(CC(=O)NCc2csc(-c3cccs3)n2)cc1OC	rRNA inh HTS -20.5 (no result: Cneo AK release) | AID977621 inactive
CC1CCCCN1CC(O)COCCC12CC3CC(CC(C3)C1)C2 (stereo not drawn)	rRNA inh HTS -28.7 | AID977621 inactive
C[C@@H]1CN([C@H](C)CO)C(=O)c2cccc(NC(=O)Nc3ccc4c(c3)OCO4)c2O[C@@H]1CN(C)C(=O)Nc1ccc2c(c1)OCO2	rRNA inh HTS -19 (no result: CaV13 FRET inh) | AID977621 inactive | AID977628 inconclusive
CC(=O)Nc1ccc(NC(=O)c2c(C)nc3ccccn23)cc1	none (no result: CaV13 FRET inh, F508del corr, rRNA inh HTS)
CC1CCN(C(=O)COC(=O)c2ccccc2NC(=O)c2ccco2)CC1	rRNA inh HTS -31.7 (no result: Cneo AK release) | AID977621 inactive | AID977628 inactive
CCC(=O)N1CCN(c2ccnc3cc(Cl)ccc23)CC1	none (no result: Cneo AK release)
O=[N+]([O-])c1ccc(-[n+]2nc(-c3ccccc3)nn2-c2ccccc2)cc1	rRNA inh HTS -21.8 | AID977628 inconclusive
COC(=O)c1ccc2nc(-c3cccc(Br)c3)c(Cc3ccsc3)n2c1	rRNA inh HTS -34 | AID977621 inconclusive
CO[C@@H]1CN(C)C(=O)c2cc(NC(C)=O)ccc2OC[C@H](C)N(Cc2cccnc2)C[C@@H]1C	none (no result: CaV13 FRET inh)
CC1CCCN(C(=O)COc2ccc3c(c2)OCO3)C1 (stereo not drawn)	none
Cc1ccc(S(=O)(=O)N(C)C[C@H]2Oc3c(NC(=O)CCCCCC(=O)Nc4ccccc4N)cccc3C(=O)N([C@@H](C)CO)C[C@H]2C)cc1	none (no result: Cneo AK release, CaV13 FRET inh)
